Data set [1] deals with Mycobacterium tuberculosis. As to the kind of experiment: Antimycobacterial activity against Mycobacterium tuberculosis H37Rv ATCC 25618 after 10 to 14 days by microplate alamar blue assay. In kind it is functional.
The subject of data set [2] is Mycobacterium tuberculosis. Put plainly: Antimycobacterial activity against Mycobacterium tuberculosis pSMT1 infected in mouse J774A.1 ATCC TIB-67 cells assessed as viable bacterial count at 4 ug/ml for 4 days followed by 3 days incubation in drug-free medium by luciferase reporter gene assay. The data set is classed as functional. (In a reporter assay the amount or activity of a reporter protein is the signal.)

The test system of data set [3] is Mycobacterium tuberculosis. As to the kind of experiment: Antimycobacterial activity against Mycobacterium tuberculosis pSMT1 infected in mouse J774A.1 ATCC TIB-67 cells assessed as inhibition of intracellular bacterial growth at MIC for 4 days followed by 3 days incubation in drug-free medium by luciferase reporter gene assay. In kind it is functional.
Data set [4] relates to Mycobacterium tuberculosis. Put plainly: Antimycobacterial activity against Mycobacterium tuberculosis H37Rv infected in C3H/HeNCrlBR mouse assessed as prevention of body weight loss at 10 mg/kg, po administered 7 days after infection for 2 weeks measured after 10 to 15 days relative to control. In kind it is functional, organism-based. On the set-up: dose 10 mg/kg. In a few lines:
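Treatment began 7 days after infection: oral gavage once daily at 10 mg/kg for 2 wk. Body weights tracked from day 0 through day 21 and compared with uninfected mice and infected placebo-treated mice. Mortality was followed after therapy ended.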

The test system of data set [5] is Mycobacterium tuberculosis. Put plainly: Antimycobacterial activity against recombinant strain Mycobacterium tuberculosis Rv0341 by firefly luciferase reporter gene assay. The data set is classed as functional, organism-based. In a few lines:
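Recombinant Mtb carrying a promoter fused to firefly luciferase, which is activated and produces light when cell wall biosynthesis is inhibited. High-throughput luminescence read-out.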

The next data set has as its system J774.A1. Put plainly: Cytotoxicity against mouse J774A1 cells assessed as cell aggregation at 4 ug/ml. In kind it is cell-based.
Data set [6] relates to Mycobacterium tuberculosis. As to the kind of experiment: Antimycobacterial activity against Mycobacterium tuberculosis pSMT1 infected in mouse J774A.1 ATCC TIB-67 cells assessed as viable bacterial count at 0.125 ug/ml for 4 days followed by 3 days incubation in drug-free medium by luciferase reporter gene assay. The data set is classed as functional. In a few lines:
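Mtb-infected J774A.1 mouse macrophages exposed to drug for 4 days, then medium replaced with drug-free medium and cultures incubated 3 more days. Triplicate wells lysed on day 0 and day 7 and viable bacteria measured as relative light units. Isoniazid control at 0.125 μg/ml.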

SMILES strings stand for the structures. Converted amounts (≈) assume the structure as drawn. The source made the active and inactive calls. The rule behind the calls is not given here.

For the compound `CCC(CN1CCC(CN2CCC(O)CC2)CC1)c1ccccc1` (stereo not drawn), the minimal inhibitory concentration (MIC) – broadly, the lowest concentration found to suppress growth – in data set [1] stood at 8 µg/mL (≈ 24.2 µM).

Take `OC1CCN(CC2CCN(CC34CC5CC(CC(C5)C3)C4)CC2)CC1`: in data set [2], the Activity is recorded as 354 RLU. The “inhibition (INH)” value in data set [3] was >90%. In addition, the result in data set [4], in data set [5] and in data set [1] was Active. In data set [1], the MIC worked out at 4 µg/mL (≈ 11.5 µM).

For `OC1CCN(CC2CCN(CC3CCCCCC3)CC2)CC1`, in data set [1], the MIC is 14 µg/mL (≈ 45.4 µM).

Consider `OC1CCN(CC2CCN(CC(c3ccccc3)c3ccccc3)CC2)CC1`, for which the Activity entry in the data set with J774.A1 is reported as “Toxic”. Further, the result in data set [4], in data set [5] and in data set [1] was Active. In data set [1], this compound showed an MIC of 4 µg/mL (≈ 10.6 µM).

The compound `c1ccc(CC2CCN(CC3CCN(CCC45CC6CC(CC(C6)C4)C5)CC3)CC2)cc1` had an MIC in data set [1] of 5 µg/mL (≈ 11.5 µM).

On to `NNC(=O)c1ccncc1` [ISONIAZID], for which the Activity in data set [6] was 4 RLU.

Regarding `c1ccc(CC2CCN(CC3CCN(CC(c4ccccc4)c4ccccc4)CC3)CC2)cc1`, in data set [1], inhibition of growth (MIC) required 11 µg/mL (≈ 24.3 µM).

Consider `OC1CCN(CC2CCN(C3C4CC5CC(C4)CC3C5)CC2)CC1` (stereo not drawn), for which the outcome in data set [5] and in data set [1] was Active.

In turn, `OC1CCN(CC2CCN(CCC34CC5CC(CC(C5)C3)C4)CC2)CC1` gave an MIC in data set [1] of 15 µg/mL (≈ 41.6 µM).

`CC(C)=CCC/C(C)=C/CN1CCC(CN2CCC(Cc3ccccc3)CC2)CC1` yielded an MIC in data set [1] of 20 µg/mL (≈ 48.9 µM).

With `c1ccc(CC2CCN(CC3CCN(CC45CC6CC(CC(C6)C4)C5)CC3)CC2)cc1`, the MIC in data set [1] came out at 10 µg/mL (≈ 23.8 µM).

`OCC1CCCN(CC2CCN(CC(c3ccccc3)c3ccccc3)CC2)C1` (stereo not drawn): inhibition of growth in data set [1] (MIC) required 40 µg/mL (≈ 102 µM).

On to `OC1CCN(CC2CCN(CCOc3ccccc3)CC2)CC1`, for which the minimal inhibitory concentration (MIC) in data set [1] was 8 µg/mL (≈ 25.1 µM).

Values taken from ChEMBL document CHEMBL1821655, “Identification of SQ609 as a lead compound from a library of dipiperidines” (Bioorg Med Chem Lett, 2011).
